ChEMBL document CHEMBL1131084, “3-Alkyl ethers of clocinnamox: delayed long-term mu-antagonists with variable mu efficacy” (J Med Chem, 1998)
pKi: −log10 of the molar value. The source made the active and inactive calls. The rule behind the calls is not given here.

Columns and labels:
[1] = target: Kappa-type opioid receptor (Rattus norvegicus, UniProt P34975); test: In vitro binding affinity against Opioid receptor kappa 1 in rat brain homogenates.; assay type: tissue-based
How it was run: (§1)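 Crude membranes from brain minus cerebellum, homogenized in 50 mM Tris, pH 7.4. Radioligands [3H]DAMGO 2 nM (μ), [3H]DPDPE 1.8 nM (δ), [3H]U69,593 1.1 nM (κ). Nonspecific binding defined with 10 μM naloxone. Compounds from DMSO stock; final DMSO ≤0.1%.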

Mu-type opioid receptor = Mu-type opioid receptor (Rattus norvegicus, UniProt P33535); test: In vitro binding affinity against Opioid receptor mu 1 (DAMGO) opioid receptor in rat brain homogenates.; assay type: tissue-based; how it was run: as §1
[2] = target: Delta-type opioid receptor (Rattus norvegicus, UniProt P33533); test: In vitro binding affinity against Opioid receptor delta 1 (DPDPE) in rat brain homogenates.; assay type: tissue-based; how it was run: as §1
Mus musculus [3] = species: Mus musculus; test: Percent MPE was evaluated in mouse tail withdrawal assay; assay type: functional
How it was run: (§2)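 Mice, tail withdrawal test in 50 °C water. Ethers dissolved in sterile water containing 16% MeOH and 1% HCl and injected sc. ED50 in mg/kg and % MPE reported; means ± SEM from 6 animals.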

Mus musculus [4] = species: Mus musculus; test: Antinociceptive potency determined by mouse tail withdrawal assay.; assay type: functional; how it was run: as §2
Mus musculus [5] = test: Antagonism of morphine antinociceptive ED50 by the compound. Onset and Duration of morphine antagonist action in the mouse tail flick assay at a Pretreatment time of 24 hours.(sc administration); assay type: functional
How it was run: (§3)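 Mice, tail flick test. Ether given sc (vehicle: distilled water, 5% aqueous DMSO or 5% hydroxypropyl-β-cyclodextrin), then morphine; pretreatment intervals from the standard 30 min up to 72 h. Antagonism taken as the shift in morphine antinociceptive ED50.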

Mus musculus [6] = test: Antagonism of morphine antinociceptive ED50 by the compound. Onset and Duration of morphine antagonist action in the mouse tail flick assay at a Pretreatment time of 6 hours.(sc administration); assay type: functional; how it was run: as §3
Mus musculus [7] = test: Effect of antagonist (beta-FNA, 32 mg/kg for a pretreatment time of 24 h) on the inhibition of acetic acid-induced abdominal stretches by the compound (10 mg/kg sc); assay type: functional, Abdomen
How it was run: (§4)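 Mice, acetic acid abdominal stretch assay (stretches induced by ip acetic acid). Ether 10 mg/kg sc, given after a selective antagonist: β-FNA 32 mg/kg at 24 h, naltrindole 10 mg/kg at 15 min, or nor-BNI 32 mg/kg at 24 h beforehand. Read-out is % antagonism.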

Mus musculus [8] = test: Comparison of the antinociceptive agonist/antagonist profile of activity by tail flick test.(sc administration); assay type: functional
How it was run: (§5)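 Mice, phenylquinone abdominal stretch, hot plate or tail flick tests. Compounds given sc in distilled water, 5% aqueous DMSO or 5% hydroxypropyl-β-cyclodextrin.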

Mus musculus [9] = test: Effect of antagonist (Nor-BNI, 32 mg/kg for a pretreatment time of 24 h) on the inhibition of acetic acid-induced abdominal stretches by the compound (10 mg/kg sc); assay type: functional, Abdomen; how it was run: as §4
Mus musculus [10] = test: Comparison of the antinociceptive agonist/antagonist profile of activity by Tail Flick vs morphine test.(Inactive up to 30 mg/kg; sc administration); assay type: functional, organism-based; parameters: dose 30 mg/kg
Mus musculus [11] = test: Antagonism of morphine antinociceptive ED50 by the compound. Onset and Duration of morphine antagonist action in the mouse tail flick assay at a Pretreatment time of 2 hr. (30 mg/kg sc administration); assay type: functional; how it was run: as §3
Mus musculus [12] = test: Effect of antagonist (Naltrindole, 10 mg/kg for a pretreatment time of 15 min)on the inhibition of acetic acid-induced abdominal stretches by the compound (10 mg/kg sc); assay type: functional, Abdomen; how it was run: as §4
Mus musculus [13] = test: Antagonist selectivity after a 24-h pretreatment period, in the mouse abdominal stretch assay using BW373U86 (10 mg/kg) as the agonist.; assay type: functional, Abdomen
How it was run: (§6)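 Mice, acetic acid abdominal stretch assay. Ether 32 mg/kg sc given 24 h beforehand (vehicle sterile water with 16% MeOH and 1% HCl). Agonist (morphine 3.2 mg/kg, BW373U86 10 mg/kg, or bremazocine) given sc 15 min before ip acetic acid. Read-out is % antagonism of the agonist effect.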

Mus musculus [14] = species: Mus musculus; test: Antagonist selectivity after a 24-h pretreatment period, in the mouse abdominal stretch assay using Bremazocine as the agonist.; assay type: functional, Abdomen; how it was run: as §6
Mus musculus [15] = test: Comparison of the antinociceptive agonist/antagonist profile of activity byhot plate test.(sc administration); assay type: functional; how it was run: as §5
Mus musculus [16] = test: Comparison of the antinociceptive agonist/antagonist profile of activity by Phenylquinone-abdominal stretch test.(sc administration); assay type: functional; how it was run: as §5
Mus musculus [17] = test: Antagonist selectivity after a 24-h pretreatment period, in the mouse abdominal stretch assay using morphine (3.2 mg/kg) as the agonist.; assay type: functional, Abdomen; how it was run: as §6
Mus musculus [18] = test: Antagonism of morphine antinociceptive ED50 by the compound. Onset and Duration of morphine antagonist action in the mouse tail flick assay at a Pretreatment time of 36 hours.(sc administration); assay type: functional; how it was run: as §3
Mus musculus [19] = test: Antagonism of morphine antinociceptive ED50 by the compound. Onset and Duration of morphine antagonist action in the mouse tail flick assay at a Pretreatment time of 72 hours.(sc administration); assay type: functional; how it was run: as §3
Mus musculus [20] = test: Comparison of the antinociceptive agonist/antagonist profile of activity byhot plate test (sc administration); inactive up to 20 mg/kg.; assay type: functional, organism-based; parameters: dose 20 mg/kg; how it was run: as §5
Mus musculus [21] = test: Comparison of the antinociceptive agonist/antagonist profile of activity by Tail Flick vs morphine test (sc administration); inactive up to 30 mg/kg; assay type: functional, organism-based; parameters: dose 30 mg/kg
Mus musculus [22] = test: Comparison of the antinociceptive agonist/antagonist profile of activity by tail flick test (sc administration); inactive up to 30 mg/kg; assay type: functional, organism-based; parameters: dose 30 mg/kg; how it was run: as §5
Mus musculus [23] = test: Comparison of the antinociceptive agonist/antagonist profile of activity by hot plate test.(sc administration)
Mus musculus [24] = test: Comparison of the antinociceptive agonist/antagonist profile of activity by Tail Flick vs morphine test.(sc administration) inactive up to 30 mg/kg; assay type: functional, organism-based; parameters: dose 30 mg/kg
Mus musculus [25] = test: Comparison of the antinociceptive agonist/antagonist profile of activity by hot plate test.(sc administration); inactive up to 20 mg/Kg; assay type: functional, organism-based; how it was run: as §5
Mus musculus [26] = test: Comparison of the antinociceptive agonist/antagonist profile of activity by Tail Flick vs morphine test.(sc administration); assay type: functional
Mus musculus [27] = test: Percent MPE was evaluated in mouse tail withdrawal assay at 32 mg/kg; assay type: functional; how it was run: as §2

Chain of Kappa-type opioid receptor (P34975 whole entry): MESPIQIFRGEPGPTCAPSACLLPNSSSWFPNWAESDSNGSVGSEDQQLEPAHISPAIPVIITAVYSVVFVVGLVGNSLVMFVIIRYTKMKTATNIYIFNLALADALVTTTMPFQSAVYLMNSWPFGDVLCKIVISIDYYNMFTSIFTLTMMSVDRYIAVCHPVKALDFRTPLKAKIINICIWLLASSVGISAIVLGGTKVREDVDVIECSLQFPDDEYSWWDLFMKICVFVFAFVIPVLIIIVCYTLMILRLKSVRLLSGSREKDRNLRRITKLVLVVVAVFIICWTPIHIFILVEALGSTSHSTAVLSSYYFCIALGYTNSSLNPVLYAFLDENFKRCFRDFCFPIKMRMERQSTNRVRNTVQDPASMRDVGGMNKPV
Chain of Delta-type opioid receptor (P33533 whole entry): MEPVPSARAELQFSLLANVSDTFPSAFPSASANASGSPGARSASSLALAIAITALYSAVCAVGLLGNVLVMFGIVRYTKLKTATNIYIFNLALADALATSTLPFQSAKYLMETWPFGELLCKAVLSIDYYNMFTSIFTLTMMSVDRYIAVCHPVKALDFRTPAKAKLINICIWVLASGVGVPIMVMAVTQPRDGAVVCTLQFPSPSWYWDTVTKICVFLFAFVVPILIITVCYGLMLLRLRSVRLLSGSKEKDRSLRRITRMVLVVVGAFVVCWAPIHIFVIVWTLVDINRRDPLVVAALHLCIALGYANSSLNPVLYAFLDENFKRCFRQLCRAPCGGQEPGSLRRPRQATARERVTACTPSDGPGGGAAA
Chain of Mu-type opioid receptor (P33535 whole entry): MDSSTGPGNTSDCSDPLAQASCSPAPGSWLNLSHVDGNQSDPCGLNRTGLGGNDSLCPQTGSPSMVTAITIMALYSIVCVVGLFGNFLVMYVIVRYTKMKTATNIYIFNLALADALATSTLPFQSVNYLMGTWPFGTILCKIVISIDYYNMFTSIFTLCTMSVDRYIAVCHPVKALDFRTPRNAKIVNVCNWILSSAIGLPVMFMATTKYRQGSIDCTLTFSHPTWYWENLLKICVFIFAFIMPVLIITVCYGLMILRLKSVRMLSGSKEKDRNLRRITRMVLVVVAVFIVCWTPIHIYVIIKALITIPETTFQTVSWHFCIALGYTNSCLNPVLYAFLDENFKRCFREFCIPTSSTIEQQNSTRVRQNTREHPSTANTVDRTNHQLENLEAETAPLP

SMILES	pKi [1]	pKi (Mu-type opioid receptor)	pKi [2]	MPE (Mus musculus [3]) [%]	ED50 (Mus musculus [4]) [mg/kg]	ED50 (Mus musculus [16]) [mg/kg]	also measured
COC(=O)COc1ccc2c3c1O[C@H]1C(=O)CC[C@@]4(NC(=O)/C=C/c5ccc(Cl)cc5)[C@@H](C2)N(CC2CC2)CC[C@]314	7.02	8.12	7.61	–	–	–	–
C=CCOc1ccc2c3c1O[C@H]1C(=O)CC[C@@]4(NC(=O)/C=C/c5ccc(Cl)cc5)[C@@H](C2)N(CC2CC2)CC[C@]314	7.75	8.05	7.18	100	11.1	–	–
C#CCOc1ccc2c3c1O[C@H]1C(=O)CC[C@@]4(NC(=O)/C=C/c5ccc(Cl)cc5)[C@@H](C2)N(CC2CC2)CC[C@]314	7.72	8.80	7.67	100	6.3	0.3	AD50 (Mus musculus [5]): 4.06 mg/kg; AD50 (Mus musculus [6]): 14.11 mg/kg; Antagonism (Mus musculus [7]): 100%; ED50 (Mus musculus [8]): 1.2 mg/kg; Antagonism (Mus musculus [9]): 4.8%; ED50 (Mus musculus [10]): inactive; Antagonism (Mus musculus [11]): 17%; Antagonism (Mus musculus [12]): 3.9%; Antagonism (Mus musculus [13]): 38%; Antagonism (Mus musculus [14]): 7%; ED50 (Mus musculus [15]): 0.3 mg/kg; Antagonism (Mus musculus [17]): 96%; AD50 (Mus musculus [18]): 3.02 mg/kg; Antagonism (Mus musculus [19]): 36%
CC(C)Oc1ccc2c3c1O[C@H]1C(=O)CC[C@@]4(NC(=O)/C=C/c5ccc(Cl)cc5)[C@@H](C2)N(CC2CC2)CC[C@]314	7.83	7.22	7.02	–	–	–	–
O=C(/C=C/c1ccc(Cl)cc1)N[C@@]12CCC(=O)[C@@H]3Oc4c(O)ccc5c4[C@@]31CCN(CC1CC1)[C@@H]2C5 [CLOCINNAMOX]	8.27	8.05	7.90	–	–	–	–
O=C(/C=C/c1ccc(Cl)cc1)N[C@@]12CCC(=O)[C@@H]3Oc4c(OCC5CC5)ccc5c4[C@@]31CCN(CC1CC1)[C@@H]2C5	6.88	8.12	7.25	–	–	6.7	AD50 (Mus musculus [5]): 3.41 mg/kg; AD50 (Mus musculus [6]): 0.97 mg/kg; Antagonism (Mus musculus [11]): 57%; ED50 (Mus musculus [20]): inactive; Antagonism (Mus musculus [13]): 0%; Antagonism (Mus musculus [14]): 19%; ED50 (Mus musculus [21]): inactive; Antagonism (Mus musculus [17]): 100%; AD50 (Mus musculus [18]): 6.82 mg/kg; ED50 (Mus musculus [22]): inactive; AD50 (Mus musculus [19]): 11.39 mg/kg
N#CCOc1ccc2c3c1O[C@H]1C(=O)CC[C@@]4(NC(=O)/C=C/c5ccc(Cl)cc5)[C@@H](C2)N(CC2CC2)CC[C@]314	7.74	7.91	7.05	78	20.8	–	–
CN1CC[C@]23c4c5ccc(O)c4O[C@H]2[C@@H](O)C=C[C@H]3[C@H]1C5 [MORPHINE]	–	–	–	100	17.9	–	ED50 (Mus musculus [23]): 0.9 mg/kg; ED50 (Mus musculus [24]): inactive
COc1ccc2c3c1O[C@H]1C(=O)CC[C@@]4(NC(=O)/C=C/c5ccc(Cl)cc5)[C@@H](C2)N(CC2CC2)CC[C@]314	–	–	–	–	–	0.2	ED50 (Mus musculus [25]): inactive; ED50 (Mus musculus [26]): 6 mg/kg; ED50 (Mus musculus [22]): inactive
CCCOc1ccc2c3c1O[C@H]1C(=O)CC[C@@]4(NC(=O)/C=C/c5ccc(Cl)cc5)[C@@H](C2)N(CC2CC2)CC[C@]314	7.72	7.61	7.08	–	–	–	MPE (Mus musculus [27]): 35%
